Active and inactive are the calls of the source. The rule behind the calls is not given here. Where only a bound is given, the exact number is not on record here.

This note sets out measurements from ChEMBL document CHEMBL4354879, “Bioisosteric Discovery of NPA101.3, a Second-Generation RET/VEGFR2 Inhibitor Optimized for Single-Agent Polypharmacology” (J Med Chem, 2020).

Assay [1] deals with Mus musculus. The experiment in a line: In vivo inhibition of VEGFR2 in BALB/c nu/nu mouse implanted with mouse NIH/3T3 cells harboring RET isoform 9 C634R mutant assessed as reduction in VEGFR2 phosphorylation at 3 mg/kg, po administered once daily via gavage for 3 days measured 3 hrs post-last dose by Western blot analysis. In kind it is functional, organism-based. For orientation: Immunoblotting shows a protein as a band on a membrane.

For assay [2], the system named is GTPase HRas (Homo sapiens), P01112 [G12V]. The assay is described as follows: Inhibition of HRAS G12V mutant (unknown origin) expressed in mouse NIH/3T3 cells assessed as reduction in MAPK phosphorylation up to 100 nM measured after 2 hrs by Western blot analysis. In kind it is cell-based.
The test system of assay [3] is Proto-oncogene tyrosine-protein kinase receptor Ret (Homo sapiens), P07949 [C634W]. The experiment in a line: Inhibition of Ret isoform 9 C634W mutant in human TT cells assessed as reduction in SHC phosphorylation at 0.3 to 30 nM measured after 2 hrs by Western blot analysis. In kind it is cell-based.
For assay [4], the system named is Proto-oncogene tyrosine-protein kinase receptor Ret (Homo sapiens), P07949 [C634R]. The experiment in a line: Inhibition of RET […] C634R mutant (unknown origin) expressed in mouse BAF3 cells assessed as reduction in RET phosphorylation at Y1062 residue at 0.3 to 30 nM measured after 2 hrs by Western blot analysis. In kind it is cell-based. The gist of the method:
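Ba/F3 cells stably expressing long-isoform RET-51 mutants (electroporation), cultured in RPMI/10% FCS without IL-3; RET phosphorylation read by Western blot with anti-phospho-Y905 and anti-phospho-Y1062 antibodies, ECL detection.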

Assay [5] has as its target Voltage-gated inwardly rectifying potassium channel KCNH2 (Homo sapiens, UniProt Q12809). The assay is described as follows: Inhibition of human ERG expressed in HEK293 cells by patch clamp assay. A general note: Patch clamp records ionic current or voltage across a cell membrane.
The species named for the next assay is Homo sapiens. The assay is described as follows: Effect on MAPK phosphorylation in RET deficient human PC9 cells at 1 to 100 nM measured after 2 hrs by western blot analysis.
Assay [6] deals with T1, Macrophage colony-stimulating factor 1 receptor (Homo sapiens, UniProt P07333). The experiment in a line: Inhibition of recombinant human His-tagged CSF1R cytoplasmic domain (538 to 910 residues) expressed in baculovirus expression system using peptide substrate preincubated for 60 mins followed by substrate addition by microfluidic assay.
For assay [7], the target named is T2, Coiled-coil domain-containing protein 6/Tyrosine-protein kinase receptor RET (Homo sapiens) (UniProt P07949+Q16204). The assay is described as follows: Inhibition of CCDC6/RET in human LC2/ad cells assessed as reduction in MAPK phosphorylation at 0.3 to 30 nM measured after 2 hrs by Western blot analysis. Type of assay: cell-based.
Assay [8] has as its target T2, Coiled-coil domain-containing protein 6/Tyrosine-protein kinase receptor RET (Homo sapiens). The assay is described as follows: Inhibition of CCDC6/RET in human TPC1 cells assessed as reduction in SHC phosphorylation at 0.3 to 30 nM measured after 2 hrs by Western blot analysis. Type of assay: cell-based.
Assay [9] deals with Tyrosine-protein kinase Lyn (Homo sapiens) (UniProt P07948). The experiment in a line: Binding affinity to wild-type human partial length LYN (C219 to Q511 residues) expressed in bacterial expression system at 100 nM by Kinomescan method relative to control.
Assay [10] has as its target T1, Macrophage colony-stimulating factor 1 receptor. The assay is described as follows: Binding affinity to wild-type human partial length CSF1R (I564 to S939 residues) expressed in bacterial expression system at 100 nM by Kinomescan method relative to control.
Assay [11] deals with Tyrosine-protein kinase FRK (Homo sapiens) (UniProt P42685). The experiment in a line: Binding affinity to wild-type human partial length FRK (A215 to F503 residues) expressed in bacterial expression system at 100 nM by Kinomescan method relative to control.
Assay [12] has as its system Proto-oncogene tyrosine-protein kinase receptor Ret (Homo sapiens), P07949 [C634R]. The assay is described as follows: Inhibition of RET isoform 9 C634R mutant (unknown origin) expressed in rat Rat1 assessed as reduction in RET phosphorylation at Y905 residue at 3 nM measured after 2 hrs by Western blot analysis. Type of assay: cell-based. The essentials:
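RAT1 fibroblasts expressing RET-9 C634R, serum-starved, treated 2 h with 0.1–10.0 nM; 50 μg lysate blotted for RET pY905 and pY1062, normalized to total RET; ECL detection.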

The test system of assay [13] is Mus musculus. The experiment in a line: In vivo inhibition of RET isoform 9 C634Y mutant transfected in mouse NIH/3T3 cells implanted BALB/c nu/nu mouse assessed as reduction in MAPK phosphorylation in tumor at 1 mg/kg, po administered once daily via gavage for 3 days measured 3 hrs post-last dose by Western blot analysis.

Chain of Proto-oncogene tyrosine-protein kinase receptor Ret (Homo sapiens), P07949 [C634R] (P07949 whole entry C634R, canonical isoform): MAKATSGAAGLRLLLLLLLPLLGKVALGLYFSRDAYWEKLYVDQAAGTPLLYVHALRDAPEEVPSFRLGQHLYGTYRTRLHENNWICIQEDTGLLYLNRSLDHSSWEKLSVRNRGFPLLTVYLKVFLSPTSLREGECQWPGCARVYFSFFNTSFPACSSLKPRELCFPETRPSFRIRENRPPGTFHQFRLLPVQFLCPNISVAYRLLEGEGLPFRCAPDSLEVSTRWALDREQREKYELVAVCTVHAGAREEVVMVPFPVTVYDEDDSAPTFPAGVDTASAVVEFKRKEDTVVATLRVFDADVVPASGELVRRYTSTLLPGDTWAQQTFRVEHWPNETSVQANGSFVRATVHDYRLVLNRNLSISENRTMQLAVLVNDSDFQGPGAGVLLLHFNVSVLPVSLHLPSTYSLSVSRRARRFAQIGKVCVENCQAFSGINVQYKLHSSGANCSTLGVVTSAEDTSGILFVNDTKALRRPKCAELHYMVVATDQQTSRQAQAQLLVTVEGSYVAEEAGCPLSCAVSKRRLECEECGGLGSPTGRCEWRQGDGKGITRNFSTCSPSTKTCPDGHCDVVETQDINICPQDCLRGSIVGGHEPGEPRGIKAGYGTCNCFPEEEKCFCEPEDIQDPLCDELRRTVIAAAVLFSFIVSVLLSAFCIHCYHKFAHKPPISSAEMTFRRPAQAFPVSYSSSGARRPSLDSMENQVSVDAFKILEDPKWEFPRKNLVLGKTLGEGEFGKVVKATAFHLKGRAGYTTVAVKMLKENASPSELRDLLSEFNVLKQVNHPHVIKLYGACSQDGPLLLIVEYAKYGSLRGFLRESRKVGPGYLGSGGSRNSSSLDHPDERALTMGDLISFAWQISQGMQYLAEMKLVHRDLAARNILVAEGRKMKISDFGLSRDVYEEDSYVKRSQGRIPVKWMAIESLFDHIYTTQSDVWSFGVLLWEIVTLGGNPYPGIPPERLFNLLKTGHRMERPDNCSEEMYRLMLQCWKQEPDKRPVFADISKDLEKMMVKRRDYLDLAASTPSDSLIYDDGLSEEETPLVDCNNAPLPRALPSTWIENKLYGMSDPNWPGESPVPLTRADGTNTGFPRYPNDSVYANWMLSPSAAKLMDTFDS
T1 sequence (P07333 whole entry, the tested form may be a part): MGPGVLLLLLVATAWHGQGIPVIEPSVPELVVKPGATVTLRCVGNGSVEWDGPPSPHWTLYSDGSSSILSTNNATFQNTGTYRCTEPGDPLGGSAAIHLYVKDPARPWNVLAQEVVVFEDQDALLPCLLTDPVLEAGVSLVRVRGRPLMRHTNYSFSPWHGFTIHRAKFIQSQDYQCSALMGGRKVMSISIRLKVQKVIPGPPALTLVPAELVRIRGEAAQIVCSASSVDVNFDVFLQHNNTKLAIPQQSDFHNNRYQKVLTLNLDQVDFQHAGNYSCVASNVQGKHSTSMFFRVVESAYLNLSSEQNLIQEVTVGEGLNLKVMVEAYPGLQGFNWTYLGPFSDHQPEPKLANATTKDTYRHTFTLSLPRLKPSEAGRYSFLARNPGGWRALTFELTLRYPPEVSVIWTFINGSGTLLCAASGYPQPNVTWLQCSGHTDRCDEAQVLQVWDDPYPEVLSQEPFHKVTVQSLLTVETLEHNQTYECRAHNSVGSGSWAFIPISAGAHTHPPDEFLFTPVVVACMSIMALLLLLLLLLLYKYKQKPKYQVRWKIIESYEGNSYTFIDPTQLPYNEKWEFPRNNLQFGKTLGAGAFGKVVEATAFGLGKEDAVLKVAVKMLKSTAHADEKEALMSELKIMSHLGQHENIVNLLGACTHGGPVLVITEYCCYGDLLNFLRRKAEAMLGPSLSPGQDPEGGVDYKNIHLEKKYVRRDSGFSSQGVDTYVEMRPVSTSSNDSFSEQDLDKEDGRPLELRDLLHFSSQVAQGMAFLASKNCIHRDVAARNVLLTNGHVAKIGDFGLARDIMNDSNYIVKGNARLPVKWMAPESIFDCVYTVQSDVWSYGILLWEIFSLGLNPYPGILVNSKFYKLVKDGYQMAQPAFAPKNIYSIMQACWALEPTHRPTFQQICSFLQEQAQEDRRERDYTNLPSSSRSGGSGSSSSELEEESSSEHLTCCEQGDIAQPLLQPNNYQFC
T2 sequence (P07949 29-1114 limits assumed): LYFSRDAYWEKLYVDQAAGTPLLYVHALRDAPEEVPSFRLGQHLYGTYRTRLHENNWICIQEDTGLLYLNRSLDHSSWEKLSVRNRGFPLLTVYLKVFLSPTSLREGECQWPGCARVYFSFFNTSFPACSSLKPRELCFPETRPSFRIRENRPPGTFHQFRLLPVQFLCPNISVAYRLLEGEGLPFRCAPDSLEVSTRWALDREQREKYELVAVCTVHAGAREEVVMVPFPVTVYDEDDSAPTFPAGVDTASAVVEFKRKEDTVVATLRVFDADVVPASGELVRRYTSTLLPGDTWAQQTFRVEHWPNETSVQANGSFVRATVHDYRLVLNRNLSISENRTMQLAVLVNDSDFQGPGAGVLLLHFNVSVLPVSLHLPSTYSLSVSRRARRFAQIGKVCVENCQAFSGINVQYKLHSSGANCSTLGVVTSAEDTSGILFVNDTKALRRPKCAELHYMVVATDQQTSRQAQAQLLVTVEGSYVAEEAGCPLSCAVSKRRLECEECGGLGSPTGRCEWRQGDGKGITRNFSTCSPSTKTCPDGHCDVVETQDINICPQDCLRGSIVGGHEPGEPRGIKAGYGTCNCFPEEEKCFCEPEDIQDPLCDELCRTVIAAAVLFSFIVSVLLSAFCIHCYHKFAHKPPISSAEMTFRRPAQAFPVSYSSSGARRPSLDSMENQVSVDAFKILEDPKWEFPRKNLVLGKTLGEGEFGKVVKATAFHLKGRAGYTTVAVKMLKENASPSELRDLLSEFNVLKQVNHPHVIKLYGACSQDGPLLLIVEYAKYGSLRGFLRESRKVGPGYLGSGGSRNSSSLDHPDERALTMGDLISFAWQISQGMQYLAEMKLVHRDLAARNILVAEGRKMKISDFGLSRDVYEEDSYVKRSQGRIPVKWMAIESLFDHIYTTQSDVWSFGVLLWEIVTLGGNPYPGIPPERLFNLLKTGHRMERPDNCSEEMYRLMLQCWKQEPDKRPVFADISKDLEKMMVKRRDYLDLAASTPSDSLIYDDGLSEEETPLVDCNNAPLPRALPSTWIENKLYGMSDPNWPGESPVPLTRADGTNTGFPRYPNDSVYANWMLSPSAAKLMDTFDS
T2 sequence (Q16204 2-474 partner limits assumed): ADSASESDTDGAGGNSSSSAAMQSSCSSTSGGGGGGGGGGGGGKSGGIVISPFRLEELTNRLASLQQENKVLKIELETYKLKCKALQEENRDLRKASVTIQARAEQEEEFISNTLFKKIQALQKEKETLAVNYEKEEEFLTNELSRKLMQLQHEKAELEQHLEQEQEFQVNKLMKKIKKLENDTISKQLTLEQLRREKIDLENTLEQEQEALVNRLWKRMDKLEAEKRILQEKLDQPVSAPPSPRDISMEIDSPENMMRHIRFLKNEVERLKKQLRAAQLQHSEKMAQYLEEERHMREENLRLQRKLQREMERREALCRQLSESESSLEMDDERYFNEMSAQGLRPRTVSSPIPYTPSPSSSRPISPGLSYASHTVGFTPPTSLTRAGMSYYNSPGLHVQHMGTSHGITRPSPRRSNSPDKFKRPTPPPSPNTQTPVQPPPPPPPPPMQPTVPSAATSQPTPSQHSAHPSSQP
Chain of Tyrosine-protein kinase Lyn (Homo sapiens) (P07948 2-512 limits assumed): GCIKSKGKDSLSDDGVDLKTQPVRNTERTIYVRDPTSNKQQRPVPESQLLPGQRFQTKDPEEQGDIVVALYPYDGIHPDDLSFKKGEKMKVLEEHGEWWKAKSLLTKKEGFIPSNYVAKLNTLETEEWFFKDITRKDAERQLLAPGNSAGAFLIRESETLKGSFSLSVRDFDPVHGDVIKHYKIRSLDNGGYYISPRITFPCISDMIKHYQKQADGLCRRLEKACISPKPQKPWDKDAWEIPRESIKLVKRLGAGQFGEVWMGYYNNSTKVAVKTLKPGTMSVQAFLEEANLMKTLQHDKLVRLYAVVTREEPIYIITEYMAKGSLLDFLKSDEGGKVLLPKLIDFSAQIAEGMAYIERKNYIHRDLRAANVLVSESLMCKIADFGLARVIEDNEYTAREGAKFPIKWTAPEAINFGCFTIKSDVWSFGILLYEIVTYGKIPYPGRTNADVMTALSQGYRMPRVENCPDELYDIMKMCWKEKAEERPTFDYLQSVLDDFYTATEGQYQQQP
Chain of GTPase HRas (Homo sapiens), P01112 [G12V] (P01112 whole entry G12V, canonical isoform): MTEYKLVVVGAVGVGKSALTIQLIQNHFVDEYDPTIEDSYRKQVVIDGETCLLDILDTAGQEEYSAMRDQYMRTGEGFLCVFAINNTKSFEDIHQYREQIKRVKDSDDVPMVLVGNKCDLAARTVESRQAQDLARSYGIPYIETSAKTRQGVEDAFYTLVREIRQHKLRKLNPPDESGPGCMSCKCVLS
Chain of Proto-oncogene tyrosine-protein kinase receptor Ret (Homo sapiens), P07949 [C634W] (P07949 whole entry C634W, canonical isoform): as the sequence (P07949 whole entry C634R, canonical isoform) above, with R634W counted along it
Chain of Tyrosine-protein kinase FRK (Homo sapiens) (P42685 whole entry, the tested form may be a part, canonical isoform): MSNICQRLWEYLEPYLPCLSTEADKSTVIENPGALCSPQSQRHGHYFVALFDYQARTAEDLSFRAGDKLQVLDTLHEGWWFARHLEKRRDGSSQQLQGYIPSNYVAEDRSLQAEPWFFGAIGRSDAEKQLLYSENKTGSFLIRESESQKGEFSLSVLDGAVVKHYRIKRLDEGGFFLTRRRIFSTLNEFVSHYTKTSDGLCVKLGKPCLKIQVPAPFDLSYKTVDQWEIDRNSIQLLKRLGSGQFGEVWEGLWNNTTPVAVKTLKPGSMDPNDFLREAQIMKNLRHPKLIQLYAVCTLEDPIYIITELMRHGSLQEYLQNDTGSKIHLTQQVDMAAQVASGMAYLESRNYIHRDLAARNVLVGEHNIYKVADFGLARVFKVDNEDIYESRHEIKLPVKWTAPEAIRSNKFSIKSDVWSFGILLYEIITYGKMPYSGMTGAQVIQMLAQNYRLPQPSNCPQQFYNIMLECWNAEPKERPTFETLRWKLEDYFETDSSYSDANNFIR

Broadly, the inhibition is the drop in the measured response relative to a control, in per cent. Usually IC50 stands for the concentration at which inhibition is half-maximal. Regarding `CC(C)(C)c1cc(NC(=O)Cc2ccc(-n3cnc4cc(-c5ccc(S(C)(=O)=O)cc5)ccc43)cc2)no1`, the inhibition result (in the assay with Mus musculus [1]; in assay [3]; in assay [4]; in assay [8]; in the assay with Mus musculus [13]) was “Active” in each case. Also, the inhibition result in [2] and in assay [7] was “inactive” each time. The IC50 amounted to 7.57 µM in assay [5] and 0.046 µM in [6]. The result in the assay filed under Homo sapiens was inactive. Further, the Activity in assay [9], in assay [10] and in assay [11] was greater than 90% in each case. In addition, in assay [12], the inhibition amounted to 100%.
